{"data": "Assay results gathered from unrelated publications", "organism": "Staphylococcus aureus", "effect on": "microbial growth", "note": "Each line is one published result; the experiments were not run side by side."}
{"SMILES": "COC(=O)c1cc(-c2cccc(NC(=S)Nc3ccc(Cl)cc3)c2)on1", "assay": "broth dilution", "test system": "ATCC29213", "MIC": "> 64 µg/mL"}
{"SMILES": "C=C(NC(=O)C(=C)NC(=O)c1csc(C2=N[C@@H]3c4csc(n4)[C@H]4NC(=O)c5csc(n5)[C@H]([C@](C)(O)[C@@H](C)O)NC(=O)[C@H]5CSC(=N5)/C(=C/C)NC(=O)[C@H]([C@@H](C)O)NC(=O)c5csc(n5)[C@]3(CC2)NC(=O)[C@H](C)NC(=O)C(=C)NC(=O)[C@H](C)NC(=O)[C@H]([C@@H](C)CC)N[C@@H]2C=Cc3c([C@H](C)O)cc(nc3[C@H]2O)C(=O)O[C@@H]4C)n1)C(N)=O", "test system": "MRSA", "MIC": "0.12 µg/mL"}
{"SMILES": "CN[C@H](CC(C)C)C(=O)N[C@H]1C(=O)N[C@@H](CC(N)=O)C(=O)N[C@H]2C(=O)N[C@H]3C(=O)N[C@H](C(=O)N[C@H](C(=O)O)c4cc(O)cc(O)c4-c4cc3ccc4O)[C@H](O)c3ccc(c(Cl)c3)Oc3cc2cc(c3O[C@@H]2O[C@H](CO)[C@@H](O)[C@H](O)[C@H]2O[C@H]2C[C@](C)(N)[C@H](O)[C@H](C)O2)Oc2ccc(cc2Cl)[C@H]1O", "test system": "ATCC33591", "setting": "drug-resistant strain", "MIC": "1.56 µg/mL"}
{"SMILES": "Cc1ccccc1-n1c(Cn2cnc3c(N)ncnc32)nc2cccc(C)c2c1=O", "test system": "NCTC8325", "MIC": "> 30 µM"}
{"SMILES": "Cc1cccc2nc(-c3ccc([N+](=O)[O-])o3)[nH]c12", "assay": "broth dilution", "test system": "ATCC700699 MRSA", "setting": "drug-resistant strain", "MIC": "2 µg/mL"}
{"SMILES": "COc1cccc(-c2nc3ccccc3[nH]2)c1", "assay": "broth dilution", "test system": "ATCC43300 MRSA", "setting": "drug-resistant strain", "MIC": "512 µg/mL"}
{"SMILES": "C[C@@H](O)[C@H]1C(=O)N2C(C(=O)O)=C(S[C@@H]3CN[C@H](C(=O)N(C)C)C3)[C@H](C)[C@H]12", "test system": "USA300", "MIC": "1 µg/mL"}
{"SMILES": "COC(=O)c1cc(-c2cccc(NC(=S)Nc3ccc(OC)cc3)c2)on1", "assay": "broth dilution", "test system": "ATCC29213", "MIC": "> 64 µg/mL"}
{"SMILES": "COc1ccc(Cc2cnc(N)nc2N)cc1OC", "assay": "broth dilution", "MIC": "~50 µM"}
{"SMILES": "Cc1ccc2nc(-c3cccnc3)[nH]c2c1", "assay": "broth dilution", "test system": "ATCC43300 MRSA", "setting": "drug-resistant strain", "MIC": "128 µg/mL"}
{"SMILES": "COC(=O)c1cc(-c2cccc(NC(=S)Nc3cc(C(F)(F)F)cc(C(F)(F)F)c3)c2)on1", "assay": "broth dilution", "test system": "ATCC29213", "MIC": "8 to 16 µg/mL"}
{"SMILES": "CCC(CC)c1cc(CCN2CCCN(Cc3ccc(C(F)(F)F)cc3)CC2)nc(-c2ccncc2)n1", "test system": "ATCCBAA41", "setting": "drug-resistant strain, clinical isolate", "MIC": "6 µg/mL"}
{"SMILES": "Cc1ccc2nc(-c3ccc(Cl)cc3)[nH]c2c1", "assay": "broth dilution", "test system": "ATCC43300 MRSA", "setting": "drug-resistant strain", "MIC": "512 µg/mL"}
{"SMILES": "CCC1C(=NOCc2cn(-c3ccccc3)nn2)CC(c2ccccc2)OC1c1ccccc1 (stereo not drawn)", "assay": "broth dilution", "test system": "MTCC96", "setting": "24 h", "MIC": "50 µg/mL"}
{"SMILES": "O=C(CCCCC1CCCCC1)NP(=O)(O)O", "test system": "ATCC33591 MRSA", "setting": "drug-resistant strain", "MIC": "> 200 µg/mL"}
{"SMILES": "CC(C)(C)c1cc(NC(=O)Nc2ccc(Oc3ccncc3)cc2)no1", "test system": "NCTC8325", "MIC": "100 µM"}
{"SMILES": "CC(c1ccc(Cl)c(Cl)c1)n1cnc2cc3c(cc21)CCCC3 (stereo not drawn)", "MIC": "3.1 to 6.3 µg/mL"}
{"SMILES": "Clc1ccc(Cn2c(-c3ccc(Cl)cc3)nc3ccccc32)cc1", "assay": "broth dilution", "test system": "ATCC43300 MRSA", "setting": "drug-resistant strain", "MIC": "16 µg/mL"}
{"SMILES": "CCCCCCCCCCCC(=O)C(F)(F)P(=O)(O)O", "test system": "ATCC33591 MRSA", "setting": "drug-resistant strain", "MIC": "> 200 µg/mL"}
{"SMILES": "COc1ccc(-c2nc3ccc(C)cc3[nH]2)cc1O", "assay": "broth dilution", "test system": "ATCC43300 MRSA", "setting": "drug-resistant strain", "MIC": "128 µg/mL"}
{"SMILES": "CN[C@H](CC(C)C)C(=O)N[C@H]1C(=O)N[C@@H](CC(N)=O)C(=O)N[C@H]2C(=O)N[C@H]3C(=O)N[C@H](C(=O)N[C@H](C(=O)O)c4cc(O)cc(O)c4-c4cc3ccc4O)[C@H](O)c3ccc(c(Cl)c3)Oc3cc2cc(c3O[C@@H]2O[C@H](CO)[C@@H](O)[C@H](O)[C@H]2O[C@H]2C[C@](C)(N)[C@H](O)[C@H](C)O2)Oc2ccc(cc2Cl)[C@H]1O", "assay": "broth dilution", "test system": "BAA44 MRSA", "setting": "drug-resistant strain", "MIC": "0.59 µM"}
{"SMILES": "CCCCCCCCCCCCCCCC(=O)C(F)(F)P(=O)(O)O", "test system": "ATCC33591 MRSA", "setting": "drug-resistant strain", "MIC": "100 µg/mL"}
{"SMILES": "COC(=O)c1cc(-c2cccc(NC(=S)Nc3cccc(Br)c3)c2)on1", "assay": "broth dilution", "test system": "ATCC29213", "MIC": "> 64 µg/mL"}
{"SMILES": "Cc1ccc2[nH]c3c(c2c1)CCCC3NCCc1ccc(Br)cc1 (stereo not drawn)", "assay": "broth dilution", "test system": "MRSA USA300", "MIC": "4 µg/mL"}
{"SMILES": "CN[C@H](CC(C)C)C(=O)N[C@H]1C(=O)N[C@@H](CC(N)=O)C(=O)N[C@H]2C(=O)N[C@H]3C(=O)N[C@H](C(=O)N[C@H](C(=O)O)c4cc(O)cc(O)c4-c4cc3ccc4O)[C@H](O)c3ccc(c(Cl)c3)Oc3cc2cc(c3O[C@@H]2O[C@H](CO)[C@@H](O)[C@H](O)[C@H]2O[C@H]2C[C@](C)(N)[C@H](O)[C@H](C)O2)Oc2ccc(cc2Cl)[C@H]1O", "assay": "broth dilution", "test system": "ATCC25923", "MIC": "1 µg/mL"}
{"SMILES": "Oc1cc(Cl)ccc1Oc1ccc(Cl)cc1Cl", "MIC": "1.8 µg/mL"}
{"SMILES": "COC(=O)c1cc(-c2cccc(NC(=O)Nc3ccccc3C)c2)on1", "assay": "broth dilution", "test system": "ATCC29213", "MIC": "> 64 µg/mL"}
{"SMILES": "CCCCCCCCCC(=O)N[C@@H](Cc1c[nH]c2ccccc12)C(=O)N[C@H](CC(N)=O)C(=O)N[C@@H](CC(=O)O)C(=O)N[C@@H]1C(=O)NCC(=O)N[C@@H](CCCN)C(=O)N[C@@H](CC(=O)O)C(=O)N[C@H](C)C(=O)N[C@@H](CC(=O)O)C(=O)NCC(=O)N[C@H](CO)C(=O)N[C@@H]([C@H](C)CC(=O)O)C(=O)N[C@@H](CC(=O)c2ccccc2N)C(=O)O[C@@H]1C", "assay": "broth dilution", "test system": "USA300", "setting": "drug-resistant strain", "MIC": "0.5 µg/mL"}
{"SMILES": "CC(=O)O[C@H]1C[C@@]2(C)[C@@H](C[C@@H](O)[C@H]3[C@@]4(C)CC[C@@H](O)[C@@H](C)[C@@H]4CC[C@@]32C)/C1=C(\\CCC=C(C)C)C(=O)O", "test system": "ATCCBAA1721", "MIC": "8 µg/mL"}
{"SMILES": "CCCCCCCCCCCCCCCC(=O)N(C)[C@H](CO)C(=O)N[C@H](C)C(=O)NCC(=O)N(C)[C@@H]1C(=O)N[C@@H](C)C(=O)N[C@H](C(=O)O)Cc2ccc(O)c(c2)-c2cc1ccc2O", "test system": "MRSA", "MIC": "25 µg/mL"}
{"SMILES": "Cc1ccc2[nH]c3c(c2c1)CCCC3NCCc1ccc(O)cc1 (stereo not drawn)", "assay": "broth dilution", "test system": "VISA", "MIC": "16 µg/mL"}
{"SMILES": "Cc1ccc2nc(-c3c4ccccc4cc4ccccc34)[nH]c2c1", "assay": "broth dilution", "test system": "ATCC43300 MRSA", "setting": "drug-resistant strain", "MIC": "128 µg/mL"}
{"SMILES": "COc1cccc(OC)c1C(=O)N[C@@H]1C(=O)N2[C@@H]1SC(C)(C)[C@@H]2C(=O)O", "test system": "ATCCBAA1720", "setting": "drug-resistant strain, clinical isolate", "MIC": "> 64 µg/mL"}
{"SMILES": "COC(=O)c1cc(-c2cccc(NC(=O)Nc3ccc(Cl)c(Cl)c3)c2)on1", "assay": "broth dilution", "test system": "ATCC29213", "MIC": "> 64 µg/mL"}
{"SMILES": "Clc1ccc(-c2nc3ccccc3n2Cc2ccccc2)cc1Cl", "assay": "broth dilution", "test system": "ATCC43300 MRSA", "setting": "drug-resistant strain", "MIC": "16 µg/mL"}
{"SMILES": "CC(=O)Nc1c2sscc-2[nH]c1=O", "test system": "BAA1556 MRSA", "setting": "drug-resistant strain", "MIC": "5 µM"}
{"SMILES": "N#CC(C#N)=Cc1ccc(O)c(O)c1", "test system": "NCTC8325", "MIC": "> 30 µM"}
{"SMILES": "O=C(CCCCCCCCCCOc1ccccc1)NP(=O)(O)O", "test system": "ATCC33591 MRSA", "setting": "drug-resistant strain", "MIC": "100 µg/mL"}
{"SMILES": "COC(=O)c1cc(-c2ccc(OC)c(NC(=O)Nc3ccc(Cl)c(Cl)c3)c2)on1", "assay": "broth dilution", "test system": "ATCC29213", "MIC": "> 64 µg/mL"}
{"SMILES": "CCCCCCCC/C=C\\CCCCCCCCNC(=O)CP(=O)(O)O", "test system": "ATCC33591 MRSA", "setting": "drug-resistant strain", "MIC": "100 µg/mL"}
{"SMILES": "CC1(C)CC[C@]2(C(=O)O)CC[C@]3(C)C(=CC[C@@H]4[C@@]5(C)CC[C@H](O)C(C)(C)[C@@H]5CC[C@]43C)[C@@H]2C1", "test system": "ATCC25904", "MIC": "256 µg/mL"}
{"SMILES": "COc1ccc(-c2nc3ccccc3n2Cc2ccccc2)cc1OC", "assay": "broth dilution", "test system": "ATCC43300 MRSA", "setting": "drug-resistant strain", "MIC": "8 µg/mL"}
{"SMILES": "COC(=O)c1cc(-c2cccc(NC(=O)Nc3ccc(Cl)cc3Cl)c2)on1", "assay": "broth dilution", "test system": "ATCC29213", "MIC": "> 64 µg/mL"}
{"SMILES": "CO/N=C(\\C(=O)N[C@@H]1C(=O)N2C(C(=O)O)=C(CSc3nc(=O)c(=O)[nH]n3C)CS[C@H]12)c1csc(N)n1", "test system": "USA300", "MIC": "64 µg/mL"}
{"SMILES": "O=C(Nc1ccc(Cl)c(C(F)(F)F)c1)N1CCCCC1", "test system": "NCTC8325", "MIC": "30 µM"}
